Assay results taken from ChEMBL document CHEMBL5321214, “Targeting the multifaceted neurotoxicity of Alzheimer's disease by tailored functionalisation of the curcumin scaffold” (Eur J Med Chem, 2023).
Blank lines part the entries; values can stand above or below the compound they belong to. Calls of active or inactive are those of the source. The calls are words filed in the database; no cut-off is given here.

Experiments:
[1] = target: Keap1/Nrf2 (Homo sapiens) (UniProt Q16236+Q14145); experiment: Activation of Keap1/Nrf2 in human SH-SY5Y cells assessed as Nrf2 nuclear translocation by measuring increase in nuclear to cytosolic Nrf2 ratio at 2.5 uM incubated for 3 hrs by western blot analysis; assay type: cell-based; conditions: filed as activator
Procedure, shortened: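 SH-SY5Y seeded 2×10^6 cells/dish, grown 24 h, then exposed 3 h at 37 °C, 5% CO2. Nuclear and cytosolic fractions immunoblotted for Nrf2, membranes stripped and reprobed for β-actin and lamin B1 as loading references. Mean ± SEM of three independent experiments; one-way ANOVA with Dunnett's test.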

[2] = system: Microglia; experiment: Antiinflammatory activity against Sprague-Dawley rat microglial cells assessed as downregulation of IL-1 beta mRNA expression at 5 uM pretreated with compound for 1 hr followed by LPS stimulation for 6 hrs by real-time PCR analysis; assay type: functional, cell-based; conditions: time 7.0 hrs
Procedure, shortened: (§1)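 Primary cortical microglia (postnatal day 1 rat pups, shaken off mixed glial cultures, ~97% Iba1-positive). Compound (DMSO ≤0.1%) for 1 h, then 100 ng/mL ultra-pure E. coli LPS for 6 h. QIAzol RNA extraction, SuperScript IV reverse transcription, real-time PCR. Mean ± SEM, n = 3 in triplicate; one-way ANOVA, Holm-Sidak test.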

[3] = system: SH-SY5Y; experiment: Antioxidant activity in human SH-SY5Y cells assessed as reduction in intracellular ROS formation at 2.5 uM incubated for 24 hrs followed by incubation with t-BuOOH for 30 mins by H2DCF-DA staining based fluorescence analysis; assay type: functional; conditions: time 24.5 hrs
Procedure, shortened: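 SH-SY5Y (2×10^4 cells/well) exposed to 2.5 μM for 24 h, loaded with H2DCF-DA 30 min at room temperature, probe removed, then challenged with 50 μM t-BuOOH 30 min at room temperature. Fluorescence ex 485/em 535 nm, expressed as % ROS increase. Three independent experiments; one-way ANOVA with Dunnett's test.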

[4] = system: Drosophila; experiment: Antioxidant activity in Spastin Drosophila (Tubulin/Gal4 RNAi DSpast) neurodegenerative model assessed as decrease in intracelluar ROS level in brain at 10 uM flies raised in compound-enriched food by DHE staining based fluorescence analysis; assay type: functional, organism-based
Procedure, shortened: (§2)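 Spastin-RNAi (Tubulin-Gal4 cross, 28 °C) third-instar larvae raised on compound-enriched food, dissected in HL3, stained 30 min with 30 μM DHE, fixed in 4% PFA, DAPI counterstained. Confocal imaging (DHE 580–630 nm); two 2500 μm² ROIs per muscle or two 1900 μm² ROIs per brain, 10–15 larvae per group; DHE/DAPI ratio.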

[5] = target: Amyloid-beta precursor protein (Homo sapiens) (UniProt P05067); experiment: Anti-oligomeric activity against Abeta42 (unknown origin) assessed as depletion of the formation of toxic HMW Abeta42 oligomers at 1 uM measured at day 7 to 10 from sample solubilization by capillary electrophoresis assay; conditions: time 7-10 day
Procedure, shortened: (§3)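 Aβ42 stock diluted to 221 μM in 20 mM sodium phosphate pH 7.4 containing compound (ethanol stocks 1.53 mM). Capillary electrophoresis: BGE 80 mM sodium phosphate pH 7.4, 30 mbar × 3 s hydrodynamic injection, +12 kV, 25 °C, 200 nm detection. Oligomers assigned by effective mobility; HMW oligomer peak quantified semiquantitatively as normalised area %.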

[6] = Toxicity against Drosophila W1118 assessed as minimum toxic concentration by measuring eclosion rate measured for 72 hrs
[7] = Toxicity against Drosophila W1118 assessed as proportion of eclosed-flies at 10 uM measured after 72 hrs
[8] = system: Drosophila; experiment: Antioxidant activity in Spastin Drosophila (Tubulin/Gal4 RNAi DSpast) neurodegenerative model assessed as decrease in intracelluar ROS level in A2 muscle at 10 uM flies raised in compound-enriched food by DHE staining based fluorescence analysis; assay type: functional, organism-based; procedure, shortened: as §2
[9] = target: Amyloid-beta precursor protein (Homo sapiens) (UniProt P05067); experiment: Anti-oligomeric activity against Abeta42 (unknown origin) assessed as depletion of the formation of toxic HMW Abeta42 oligomers at 5 uM measured at day 7 from sample solubilization by capillary electrophoresis assay; conditions: time 7.0 day; procedure, shortened: as §3
[10] = system: Microglia; experiment: Antiinflammatory activity against Sprague-Dawley rat microglial cells assessed as downregulation of NLRP3 mRNA expression at 5 uM pretreated with compound for 1 hr followed by LPS stimulation for 6 hrs by real-time PCR analysis; assay type: functional, cell-based; conditions: time 7.0 hrs; procedure, shortened: as §1
[11] = system: Drosophila; experiment: Downregulation of SOD1 transcript expression in Spastin Drosophila (Tubulin/Gal4 RNAi DSpast) neurodegenerative model at 10 uM flies raised in compound-enriched food by real-time PCR analysis; assay type: functional
Procedure, shortened: (§4)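 Total RNA from 5 third-instar Spastin-RNAi larvae raised on standard or compound-enriched food; Tubulin-Gal4/+ as control line. One-step SYBR RT-qPCR normalised to Rp49 by the 2^−ΔΔCt method. n = 3 experiments; one-way ANOVA, Tukey's test.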

[12] = Toxicity against Drosophila W1118 assessed as proportion of eclosed-flies at 50 uM measured after 72 hrs
[13] = system: Microglia; experiment: Antiinflammatory activity against Sprague-Dawley rat microglial cells assessed as downregulation of TNF-alpha mRNA expression at 5 uM pretreated with compound for 1 hr followed by LPS stimulation for 6 hrs by real-time PCR analysis; assay type: functional, cell-based; conditions: time 7.0 hrs; procedure, shortened: as §1
[14] = system: SH-SY5Y; experiment: Cytotoxicity against human SH-SY5Y cells assessed as decrease in cell viability at >5 uM incubated for 24 hrs by MTT assay; assay type: toxicity, cell-based
Procedure, shortened: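 SH-SY5Y, 2×10^4 cells/well, grown 24 h then exposed 24 h (1.25–40 μM) at 37 °C, 5% CO2. MTT 0.5 mg/mL in HBSS for 2 h, washed, formazan dissolved in isopropanol, read at 570 nm (reference 690 nm).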

[15] = system: Drosophila; experiment: Downregulation of Nrf2 transcript expression in Spastin Drosophila (Tubulin/Gal4 RNAi DSpast) neurodegenerative model at 10 uM flies raised in compound-enriched food by real-time PCR analysis; assay type: functional; procedure, shortened: as §4
[16] = system: SH-SY5Y; experiment: Antioxidant activity in human SH-SY5Y cells assessed as increase in intracellular GSH level at 2.5 uM incubated for 24 hrs by […] fluorescence analysis; assay type: functional
Procedure, shortened: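 SH-SY5Y (2×10^4 cells/well) grown 24 h, then exposed to 2.5 μM for 24 h at 37 °C. Fluorescent probe added 30 min at 37 °C; read at ex 355/em 460 nm. GSH (μM) from a GSH standard curve. Mean ± SEM of three experiments; one-way ANOVA with Dunnett's test.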

[17] = Toxicity against Drosophila W1118 assessed as proportion of eclosed-flies at 20 uM measured after 72 hrs
[18] = system: Drosophila; experiment: Effect on CAT transcript expression in Spastin Drosophila (Tubulin/Gal4 RNAi DSpast) neurodegenerative model at 10 uM flies raised in compound-enriched food by real-time PCR analysis; assay type: functional; procedure, shortened: as §4
[19] = Effect on IL-1 beta release in Sprague-Dawley rat microglial cells at 5 uM by ELISA; assay type: toxicity, cell-based; conditions: microglia
Procedure, shortened: (§5)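 Primary cortical rat microglia in DMSO (≤0.1%) or vehicle for 1 h, then 100 ng/mL LPS for 24 h. TNF-α and IL-1β in culture medium by ELISA against standard curves (pg/mL), expressed as % of LPS-stimulated cultures. Mean ± SEM of 3 independent experiments; one-way ANOVA, Holm-Sidak test.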

[20] = Toxicity against Drosophila W1118 assessed as proportion of eclosed-flies at 1 uM measured after 72 hrs
[21] = Toxicity against Drosophila W1118 assessed as proportion of eclosed-flies at 30 uM measured after 72 hrs
[22] = system: Microglia; experiment: Antiinflammatory activity against Sprague-Dawley rat microglial cells assessed as inhibition of LPS-induced IL-1 beta production at 1 to 5 uM pretreated with compound for 1 hr followed by LPS stimulation for 24 hrs by ELISA; assay type: functional, cell-based; conditions: dose 1-5 µM, time 25.0 hrs; procedure, shortened: as §5
[23] = system: Microglia; experiment: Cytotoxicity against Sprague-Dawley rat microglial cells assessed as decrease in cell viability at 10 uM incubated for 24 hrs by MTT assay; assay type: toxicity, cell-based
Procedure, shortened: (§6)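 Primary rat microglia, 6×10^4 cells/well, switched to serum-free medium 1 h before 24 h exposure (1–20 μM, DMSO ≤0.1%). MTT 0.18 mg/mL for 4 h at 37 °C, formazan dissolved in DMSO, absorbance 570 nm (reference 630 nm). Vehicle-treated cells = 100% viability.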

[24] = Effect on TNF-alpha release in Sprague-Dawley rat microglial cells at 5 uM by ELISA; assay type: toxicity, cell-based; conditions: microglia; procedure, shortened: as §5
[25] = system: Microglia; experiment: Antiinflammatory activity against Sprague-Dawley rat microglial cells assessed as inhibition of LPS-induced TNF-alpha production at 1 to 5 uM pretreated with compound for 1 hr followed by LPS stimulation for 24 hrs by ELISA; assay type: functional, cell-based; conditions: dose 1-5 µM, time 25.0 hrs; procedure, shortened: as §5
[26] = system: Microglia; experiment: Antiinflammatory activity against Sprague-Dawley rat microglial cells assessed as inhibition of LPS-induced TNF-alpha production at 1 to 10 uM pretreated with compound for 1 hr followed by LPS stimulation for 24 hrs by ELISA; assay type: functional, cell-based; conditions: dose 1-10 µM, time 25.0 hrs; procedure, shortened: as §5
[27] = Effect on TNF-alpha release in Sprague-Dawley rat microglial cells at 10 uM by ELISA; assay type: toxicity, cell-based; conditions: microglia; procedure, shortened: as §5
[28] = Effect on IL-1 beta release in Sprague-Dawley rat microglial cells at 10 uM by ELISA; assay type: toxicity, cell-based; conditions: microglia; procedure, shortened: as §5
[29] = system: Microglia; experiment: Antiinflammatory activity against Sprague-Dawley rat microglial cells assessed as inhibition of LPS-induced IL-1 beta production at 1 to 10 uM pretreated with compound for 1 hr followed by LPS stimulation for 24 hrs by ELISA; assay type: functional, cell-based; conditions: dose 1-10 µM, time 25.0 hrs; procedure, shortened: as §5
[30] = system: Microglia; experiment: Cytotoxicity against Sprague-Dawley rat microglial cells assessed as decrease in cell viability at 20 uM incubated for 24 hrs by MTT assay; assay type: toxicity, cell-based; procedure, shortened: as §6
[31] = system: Microglia; experiment: Antiinflammatory activity against Sprague-Dawley rat microglial cells assessed as downregulation of TNF-alpha mRNA expression at 10 uM pretreated with compound for 1 hr followed by LPS stimulation for 6 hrs by real-time PCR analysis; assay type: functional, cell-based; conditions: time 7.0 hrs; procedure, shortened: as §1
[32] = system: Microglia; experiment: Antiinflammatory activity against Sprague-Dawley rat microglial cells assessed as downregulation of NLRP3 mRNA expression at 10 uM pretreated with compound for 1 hr followed by LPS stimulation for 6 hrs by real-time PCR analysis; assay type: functional, cell-based; conditions: time 7.0 hrs; procedure, shortened: as §1
[33] = system: Microglia; experiment: Antiinflammatory activity against Sprague-Dawley rat microglial cells assessed as downregulation of IL-1 beta mRNA expression at 10 uM pretreated with compound for 1 hr followed by LPS stimulation for 6 hrs by real-time PCR analysis; assay type: functional, cell-based; conditions: time 7.0 hrs; procedure, shortened: as §1

Chain of Amyloid-beta precursor protein (Homo sapiens) (P05067 whole entry): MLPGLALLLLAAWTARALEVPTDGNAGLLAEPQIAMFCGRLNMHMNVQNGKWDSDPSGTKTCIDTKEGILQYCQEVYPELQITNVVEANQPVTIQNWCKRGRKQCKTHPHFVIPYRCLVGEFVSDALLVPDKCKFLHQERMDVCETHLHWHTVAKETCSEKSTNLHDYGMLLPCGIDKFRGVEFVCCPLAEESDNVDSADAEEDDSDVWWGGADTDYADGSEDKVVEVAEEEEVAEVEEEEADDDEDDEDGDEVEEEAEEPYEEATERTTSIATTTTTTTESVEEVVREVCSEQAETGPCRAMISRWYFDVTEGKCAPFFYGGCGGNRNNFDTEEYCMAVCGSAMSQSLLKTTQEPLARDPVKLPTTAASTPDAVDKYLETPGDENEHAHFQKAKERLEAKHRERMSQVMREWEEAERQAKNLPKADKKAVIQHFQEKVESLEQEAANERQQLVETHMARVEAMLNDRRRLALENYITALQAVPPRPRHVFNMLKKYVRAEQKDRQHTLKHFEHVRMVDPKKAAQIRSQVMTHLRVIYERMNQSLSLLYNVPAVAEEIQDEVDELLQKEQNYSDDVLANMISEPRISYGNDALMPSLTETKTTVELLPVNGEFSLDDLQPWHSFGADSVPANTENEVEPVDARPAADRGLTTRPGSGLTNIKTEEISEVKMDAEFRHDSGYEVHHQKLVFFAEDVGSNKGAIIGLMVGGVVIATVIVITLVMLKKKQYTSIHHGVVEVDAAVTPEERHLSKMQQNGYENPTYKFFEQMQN
Chain of Keap1/Nrf2 (Homo sapiens) (Q14145 whole entry, looked up): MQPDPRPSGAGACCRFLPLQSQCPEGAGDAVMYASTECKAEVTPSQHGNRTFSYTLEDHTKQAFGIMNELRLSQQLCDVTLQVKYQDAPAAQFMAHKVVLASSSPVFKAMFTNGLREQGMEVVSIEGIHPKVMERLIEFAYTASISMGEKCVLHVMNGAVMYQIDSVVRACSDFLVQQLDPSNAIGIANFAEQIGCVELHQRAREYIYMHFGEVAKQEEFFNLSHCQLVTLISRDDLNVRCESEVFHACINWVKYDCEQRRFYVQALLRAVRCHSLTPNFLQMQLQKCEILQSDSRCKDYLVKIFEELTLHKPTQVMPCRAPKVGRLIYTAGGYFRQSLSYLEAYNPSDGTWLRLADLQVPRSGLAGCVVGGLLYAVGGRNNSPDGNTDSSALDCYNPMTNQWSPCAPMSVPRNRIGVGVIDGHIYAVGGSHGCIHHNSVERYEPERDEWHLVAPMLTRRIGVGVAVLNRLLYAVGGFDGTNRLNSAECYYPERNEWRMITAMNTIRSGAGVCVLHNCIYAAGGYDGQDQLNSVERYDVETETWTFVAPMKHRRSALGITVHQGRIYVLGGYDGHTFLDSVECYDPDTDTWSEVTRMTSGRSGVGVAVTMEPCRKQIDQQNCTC
Chain of Keap1/Nrf2 (Homo sapiens) (Q16236 whole entry, looked up): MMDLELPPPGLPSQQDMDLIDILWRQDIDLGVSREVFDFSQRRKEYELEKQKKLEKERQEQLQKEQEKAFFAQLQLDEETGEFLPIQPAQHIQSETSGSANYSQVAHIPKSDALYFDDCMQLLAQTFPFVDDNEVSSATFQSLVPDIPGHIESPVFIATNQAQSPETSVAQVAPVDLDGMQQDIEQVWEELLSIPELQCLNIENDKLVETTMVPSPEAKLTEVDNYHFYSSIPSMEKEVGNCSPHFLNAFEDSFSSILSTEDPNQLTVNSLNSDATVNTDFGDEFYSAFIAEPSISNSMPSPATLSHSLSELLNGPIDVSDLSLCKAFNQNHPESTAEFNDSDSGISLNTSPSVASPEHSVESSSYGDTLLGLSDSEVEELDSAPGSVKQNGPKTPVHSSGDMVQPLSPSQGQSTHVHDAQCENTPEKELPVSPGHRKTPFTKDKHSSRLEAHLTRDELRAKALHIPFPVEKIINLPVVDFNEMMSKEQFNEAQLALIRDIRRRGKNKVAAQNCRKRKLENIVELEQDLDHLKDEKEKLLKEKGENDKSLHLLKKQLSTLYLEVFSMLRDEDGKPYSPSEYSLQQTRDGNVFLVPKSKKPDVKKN

Activity [1]: Active
Compound: CCOC(=O)Cn1cc(C/C(C(=O)/C=C/c2ccc(OC)cc2)=C(O)\C=C\c2ccc(OC)cc2)nn1
Activity [2]: Active
inhibition at 2.5 µM [3]: 28%
Activity [4]: Active
Activity [5]: Active
MTC [6]: 10 µM
Activity [7]: 94.732%
Activity [8]: Active
Activity [9]: Active
Activity [10]: Active
inhibition [11]: Active
Activity [12]: 68.373%
Activity [13]: Active
Activity [14]: Toxic
inhibition [15]: Active
Activity [16]: Active
Activity [17]: 83.806%
Activity [18]: inactive
Activity [19]: Non-Toxic
Activity [20]: 94.037%
Activity [21]: 81.642%
Activity [22]: Active
Activity [23]: Toxic
Activity [24]: Non-Toxic
Activity [25]: Active

Compound: COc1ccc(/C=C/C(=O)/C(CC(=O)OC(C)(C)C)=C(O)/C=C/c2ccc(OC)cc2)cc1
Activity [26]: Active
Activity [27]: Non-Toxic
Activity [28]: Non-Toxic
Activity [29]: Active
Activity [30]: Toxic

Compound: COc1cc(/C=C/C(=O)CC(=O)/C=C/c2ccc(O)c(OC)c2)ccc1O [CURCUMIN]
Activity [26]: Active
Activity [31]: Active
Activity [9]: Active
Activity [27]: Non-Toxic
Activity [32]: Active
Activity [28]: Non-Toxic
Activity [29]: Active
Activity [33]: Active
Activity [30]: Toxic
